Test results as given in ChEMBL document CHEMBL1125727 (J Med Chem, 1991).

Legend:
Format in all cases: functional, cell-based
[1] = test system: UV4; assay: Hypersensitivity factor obtained from in vitro cytotoxicities against Chinese hamster ovary derived AA8 / UV4 cell lines; settings: Cricetulus griseus
How it was run: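 HF = IC50(AA8)/IC50(UV4). Both lines kept in Alpha MEM with 10% fetal calf serum and exposed to drug for 18 h, then washed three times and grown 72 h more. Density read by methylene blue. Each IC50 is the nominal concentration giving 50% of control density, with eight controls per plate.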

[2] = test system: CHO-AA8; assay: Compound was evaluated for in vitro cytotoxicities against Chinese hamster ovary derived AA8 cell lines.; settings: Cricetulus griseus
How it was run: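 AA8 cells kept in exponential growth in Alpha MEM with 10% fetal calf serum. Log-phase cultures in 96-well plates, drug exposure 18 h, ended by three washes with fresh medium, then 72 h further growth. Cell density read by methylene blue staining. IC50 is the nominal concentration reducing cell density to 50% of control, with eight controls per plate.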

[3] = test system: P388; assay: In vitro cytotoxicity against murine leukemia P388 cell line.; settings: Mus musculus
How it was run: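 P388 cells kept in exponential growth in RPMI 1640 with 10% fetal calf serum. Log-phase cultures in 96-well plates with drug present throughout 72 h growth. Final density read by a modified MTT method. IC50 is the nominal concentration reducing cell density to 50% of control, with eight controls per plate.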

[4] = test system: P388; assay: Percentage increase in lifespan of drug-related tumor bearing animals when heated at the optimal dose and tested in murine leukemia P388 cell lines.; settings: Mus musculus
How it was run: (§1)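 Mice inoculated intraperitoneally with 10⁶ P388 leukemia cells. Single drug dose on day 1 in 0.1 or 0.2 mL of 30% v/v ethanol/water. Optimal dose given in mg/kg. ILS is the percentage increase in lifespan at the optimal dose, with values above 20% taken as significant.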

[5] = test system: P388; assay: Optimal dose administered as a single dose by intraperitoneal inoculation of 10 X E6 murine leukemia P388 cell lines.; settings: Mus musculus; how it was run: as §1

SMILES	HF [1]	IC50 [2] [µM]	IC50 [3] [µM]	ILS [4] [%]	OD [5] [mg/kg]
CCN(CCCl)c1ccc(CCCNC(=O)c2ccc(NCCCc3ccc(N(CC)CCCl)cc3)c3cc4ccccc4nc23)cc1	5.4	1.5	0.29	25	45
O=C(O)CCCc1ccc(N(CCCl)CCCl)cc1 [CHLORAMBUCIL]	58	–	–	37	225
CCN(CCCl)c1ccc(SCCNC(=O)c2ccc(NCCSc3ccc(N(CC)CCCl)cc3)c3cc4ccccc4nc23)cc1	7.4	9.4	0.55	–	–
CN(C)CCNC(=O)c1ccc(NCCCc2ccc(N(CCCl)CCCl)cc2)c2cc3ccccc3nc12	19	0.21	0.06	–	13.3
COc1cc(NS(C)(=O)=O)ccc1Nc1ccc(C(=O)NCCCc2ccc(N(CCCl)CCCl)cc2)c2nc3ccccc3cc12	> 50	> 4000	0.18	26	65
